{
  "source": "paper PMC3809117",
  "about": "(AIDS (London, England), 2009)",
  "key": {"[1]": {"tested_on": "HIV LTR in J89 cells", "assay": "LTR-driven GFP expression in J89 cells by flow cytometry", "assay_type": "cell-based", "conditions": "overnight incubation with HDACi", "method_in_brief": "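Latently infected Jurkat line carrying EGFP as a reporter of Tat-driven HIV LTR expression, grown in RPMI 1640 with 10% FBS at 37°C, 5% CO2. Cells were PBS-washed, exposed overnight to inhibitor, then fixed in PBS with 2% paraformaldehyde. Live cells were gated, with two-parameter analysis to separate GFP from background. From 10 000 events, %GFP+ was reported as mean ± SE of three independent experiments.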"}, "[2]": {"tested_on": "J89 cells", "assay": "MTT cytotoxicity/proliferation assay in J89 cells", "assay_type": "cell-based", "conditions": "24 h, at concentrations used to induce LTR expression", "method_in_brief": "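Cells were washed in PBS and incubated 24 h across a range of inhibitor concentrations, then assayed with an MTT proliferation kit. Percent proliferating cells was calculated relative to cells in drug-free medium. Run in triplicate.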"}, "[3]": {"tested_on": "latent HIV in resting CD4+ T cells", "assay_type": "cell-based, HIV-1", "conditions": "resting CD4+ T cells of aviremic patients on ART, 24 h exposure, compared to PHA", "method_in_brief": "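Resting CD4+ T cells came from leukapheresis by negative selection, from patients with plasma RNA <50 copies/ml. Cells were plated at 2.5, 0.5 or 0.1 million per well and exposed to drug for 24 h. PHA comparator: 1 µg/ml PHA-L, five-fold irradiated allogeneic PBMCs and 20 U/ml IL-2. Cells were then washed and co-cultured with CD8-depleted PBMC. p24 ELISA was read on days 15 and 19, and IUPM derived by maximum likelihood.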"}, "[4]": {"tested_on": "HDACs", "conditions": "HDAC isoforms inhibited; cited from earlier work"}, "[5]": {"tested_on": "latent HIV in resting CD4+ T cells", "conditions": "cited from earlier work"}},
  "data": [
    {"smiles": "CCC(=O)CCCCC[C@@H]1NC(=O)[C@H]2CCCCN2C(=O)[C@H]([C@@H](C)CC)NC(=O)[C@H](Cc2cn(OC)c3ccccc23)NC1=O", "note": "[Apicidin, apicidin]", "values": [
      {"measurement": "LTR activation (LTR-driven GFP expression)", "setting": "[1]", "result": "induced LTR activation"},
      {"measurement": "cell proliferation (MTT)", "setting": "[2]", "result": "slightly antiproliferative"},
      {"measurement": "induction of virus outgrowth (recovery of replication-competent HIV)", "setting": "[3]", "result": "suboptimal"},
      {"measurement": "Selectivity", "setting": "[4]", "result": "HDAC1, 2, 3"}
    ]},
    {"smiles": "O=C(CCCCCCC(=O)Nc1ccccc1)NO", "note": "[SAHA, suberoylanilide hydroxamic acid]", "values": [
      {"measurement": "viral outgrowth from resting CD4+ T cells of aviremic HIV-infected individuals on ART", "setting": "[5]", "result": "induce viral outgrowth"}
    ]},
    {"smiles": "CCCC(CCC)C(=O)O", "note": "[VPA, valproic acid]", "values": [
      {"measurement": "LTR activation (LTR-driven GFP expression)", "setting": "[1]", "result": "effectively induced LTR expression"},
      {"measurement": "cell proliferation (MTT)", "setting": "[2]", "result": "did not perturb cell proliferation"},
      {"measurement": "induction of virus outgrowth (recovery of replication-competent HIV)", "setting": "[3]", "result": "effective at inducing virus"},
      {"measurement": "viral outgrowth from resting CD4+ T cells of aviremic HIV-infected individuals on ART", "setting": "[5]", "result": "induce viral outgrowth"}
    ]}
  ]
}
